From PubChem BioAssay
The list is not random: actives were taken first. Their share in the collection is about 2.1%.
STAT1 inh – inhibitors of IFN-gamma induced STAT1 signaling | NIH 3T3 STAT1-luciferase reporter, luminescence | inhibition, % at 5.5 µM | actives 0.35% (n = 200,000);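 active means inhibition above a set limit, the mean inhibition across all tested compounds plus 3 SD, cut at about 34% in these data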;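 further: 0% = IFN-gamma with DMSO and 100% = IFN-gamma with 300 µM nifuroxazide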
zVAD death inh – L929 zVAD cell death inhibition; viability rescue, % at 10 µM; actives 0.38% (n = 220,000); AID 1377; L929 zVAD necroptosis rescue, ATP luminescence, 24 h; with zVAD 60 µM;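 active means activation, scaled between plate controls, above about 75%, limit read from the data; inactive means activation under that limit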;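 further: 0% = zVAD with DMSO and 100% = DMSO alone without zVAD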
STAT3 inh – reduces IL-6 driven STAT3 reporter signal | actives 0.89% (n = 190,000) | AID 862 | inhibition, % at 5.5 µM | U3A cells, IL-6 STAT3-luciferase reporter, luminescence; host cell line lacks STAT1;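 active means inhibition above the mean inhibition across all screened compounds plus 3 SD, cut at about 44% in these data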;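 further: 0% = DMSO only wells and 100% = 100 µM nifuroxazide control wells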
STAT3 activator – STAT3 signaling activation. U3A cells, IL-6 STAT3-luciferase reporter, luminescence; 100% = signal with IL-6 EC80 alone. activation (% of control), % at 5.6 µM. actives 0.91% (n = 190,000);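 active means activation above the screen-wide mean of compound activation plus 3 SD, cut at about 130% in these data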;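 further: 0% = background luminescence of wells with medium and substrate only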
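Material: STAT3-luciferase reporter U3A cells; Probe or stimulus: IL-6 (33 ng/mL); Incubation: compound pre-incubation 1 h before IL-6, then 6 h stimulation at 37 °C; Technique: luminescence from STAT3-driven luciferase reporter; Evaluation: % activation versus median of IL-6-stimulated wells; Controls: IL-6-only high control.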
TNF death inh – TNF-alpha cell death inhibition in Jurkat FADD-/- cells. Jurkat FADD-/- TNF necroptosis rescue, ATP luminescence, 24 h; 0 = TNF only, 100 = no-TNF cells. activation (protection from cell death), % at 10 µM. actives 0.068% (n = 220,000). AID 463075;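 active means activation, meaning protection from cell death, of at least 50% relative to plate controls; inactive means activation below 50%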;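 further: necroptosis triggered by 40 ng/mL TNF-alpha added together with compound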
zVAD death conf – confirmed blocker of zVAD induced death in L929 cells; L929 zVAD-induced necroptosis rescue, ATP luminescence, 24 h; actives 16% (n = 760); shares compounds with zVAD death inh; activation (protection from necroptosis), % at 10 µM;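 active means mean protection from necroptosis of at least 50% over duplicate tests; inactive means mean protection below 50%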;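 further: 0% = cells with zVAD alone and 100% = vehicle cells without zVAD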
* marks the source's active call; other numbers are inactive results; . = not tested or not shown.

SMILES	STAT1 inh	zVAD death inh	STAT3 inh	STAT3 activator	TNF death inh	zVAD death conf
Cc1ccccc1N1CC(O)(c2cccs2)[N+]2=C1CCCC2 (centres undefined)	18	-1	0	103	1	.
Cc1nc2ccc(S(=O)(=O)Nc3ccc(-c4nc5cccnc5s4)cc3)cc2s1	-22	.	-6	105	1	.
O=[N+]([O-])/C(C=Nc1ccccc1O)=C\Nc1ccccc1O	.	87*	.	.	0	31
O=C(Nc1ccc(Cl)cc1)N1N=CCC1c1ccccc1 (centres undefined)	.	79*	.	.	92*	25
CC(NC(=O)COC(=O)Cc1ccc(-c2ccccc2)cc1)c1ccccc1 (centres undefined)	16	0	-12	107	1	.
CCN(CC)Cc1cc2[nH]c3c4ccc(Cl)cc4ncc3c2cc1OC	.	81*	.	.	-29	73*
N#Cc1cccc(NC(=O)COc2ccc(-n3ccnc3)cc2)c1	-10	77*	28	82	-2	68*
CCN1CCN(Cc2ccc(NC(=O)c3cc(NC(=O)c4cnn(-c5ccccc5)c4N)cc(OC)c3)cc2C(F)(F)F)CC1	.	80*	.	.	-26	81*
O=C(c1ccc(F)cc1)n1ccc(-c2cnc(-c3ccccc3)s2)n1	-39	83*	3	103	6	0
Cc1nc2nc(SCC(=O)c3ccc([N+](=O)[O-])cc3)[nH]c2cc1Br	-8	90*	-8	106	0	1
c1ccc(-c2cnc(-c3cccnc3)o2)cc1	-38	79*	4	100	-14	47
Cc1ccc(S(=O)(=O)NCc2cn3c(C)csc3n2)cc1	8	0	5	100	-2	.
Cc1nn(C)cc1/C=N/NC(=S)Nc1ccc(Cl)cc1Cl	-15	.	12	92	0	.
Cc1ccccc1OCC(=O)Nc1ccc(Cc2ccncc2)cc1	-1	79*	17	86	3	13
CCn1nnnc1SCC(=O)N(C1CCCCC1)C1CCCCC1	8	0	3	102	-1	.
CC1CCC/C=C/C(=O)c2c(O)cc(O)cc2CC(=O)O1 (centres undefined)	.	84*	.	.	-26	33
Cn1nc(OC(=O)Nc2ccc(F)cc2)cc1C(F)(F)F	-7	1	11	96	1	.
CCCCCCC(=O)NNC(=O)c1c(O)c2ccccc2n(CCC)c1=O	3	2	6	99	1	.
CCc1nnc2sc(-c3ccc(NC(=O)c4ccco4)cc3)nn12	8	2	29	81	0	.
Oc1ccc(Nc2nnc(-c3ccc(O)cc3)c3ccccc23)cc1	-20	81*	4	98	-2	1
O=C(NCCN1CCCC1)c1ccc2c(=O)n(CCc3ccccc3)c(=O)[nH]c2c1	-6	91*	0	105	-2	6
COc1ccc(-c2nnc3sc(C4CCCCC4)nn23)cc1OC	5	76*	14	93	-3	1
CC(C)(C)CC(=O)Nc1nnc(C(F)(F)F)s1	-3	0	-2	104	-1	.
Cc1ccc(NC(CC(=O)c2ccccc2)c2ccc(F)cc2)cc1 (centres undefined)	4	0	17	93	2	.
S=C(Sc1ccc(Cl)cc1)Sc1ccc(Cl)cc1	.	76*	.	.	-28	1
SMILES	STAT1 inh	zVAD death inh	STAT3 inh	STAT3 activator	TNF death inh	zVAD death conf
O=C(Nc1nccs1)c1cccc(N2C(=O)C3C4C=CC(C4)C3C2=O)c1 (centres undefined)	-2	78*	0	100	11	17
COc1ccc(CCN2C(=O)C3C4C=CC(C5CC45)C3C2=O)cc1OC (centres undefined)	6	6	7	97	1	.
CCC1=Nc2cc(C(=O)NCCCOC)ccc2Sc2ccccc21	-8	-1	-11	115	-9	.
Cc1ccc(N=Nc2c(N)[nH]n3c(=O)cc(C)nc23)cc1	-10	76*	2	100	2	0
Cc1cccc(CSc2ncnc3nc[nH]c23)c1	10	1	0	100	-3	.
O=C(N1CCOCC1)N1CCN(c2ccc(F)cc2)CC1	2	-1	15	92	0	.
O=C(NCCCN1CCOCC1)c1sc2cc(F)ccc2c1Cl	-11	0	4	98	1	.
COC(=O)c1ccc(NC(=O)Nc2ccc(OC)c(OC)c2)cc1	-7	82*	18	90	1	1
COc1cc(OC)cc(-c2nc(-c3ccccc3)no2)c1	-25	-2	-6	108	0	.
O=[N+]([O-])c1cc(Cl)cc(/C=N/Nc2nc3ccccc3s2)c1O	-17	11	-29	128	-1	.
COc1ccc(Nc2nnc(C)c3ccccc23)cc1C(N)=O	-3	3	5	100	0	.
CCc1ccccc1NC(=O)CCCSc1nc2ccccc2s1	-9	1	-14	108	1	.
COc1ccccc1NC(=O)CN1CCC(n2c(C)nc3cc(F)ccc32)CC1	0	0	10	93	-3	.
CCc1ccc(NC(=O)c2noc3c2CCC3)cc1	-5	1	-2	108	1	.
c1ccc(-n2cnc3cc(NCc4cccs4)ccc32)cc1	-76	85*	5	99	-7	45
CC1CCCCN1S(=O)(=O)c1ccc2c(c1)CCN2C(=O)CCC(=O)O (centres undefined)	0	0	-2	104	0	.
COc1ccc(CC(=O)Nc2ccc(C(=O)Nc3nccs3)cc2)cc1OC	-4	83*	25	82	14	63*
Cc1ccc(-c2ccc(CCC(=O)O)n2-c2cccc(O)c2)cc1	-6	2	3	104	0	.
O=C(Nc1ccc(Cl)c(C(F)(F)F)c1)NC1CC2CCCC(C1)N2Cc1ccccc1 (centres undefined)	5	76*	5	99	0	33
CC(C)(C)C1CCc2nc(NC(=O)Cc3cn4ccsc4n3)sc2C1 (centres undefined)	-5	76*	2	102	4	23
C[N+](C)(C)CCCN(Cc1ccc2c(c1)OCO2)C(=O)NC1CCCCC1	.	0	.	.	2	.
O=C(O)c1ccc(N/N=C/c2ccc(-c3ccccc3)cc2)cc1	-135	-1	16	92	-4	.
COc1cc(CO)ccc1OCC(=O)Nc1ccc(Br)cc1	-18	76*	-34	133*	1	0
Cc1ccc2ncccc2c1NS(=O)(=O)c1ccccc1	4	2	2	101	0	.
COCCN(C(C)=O)c1nnc(-c2ccccn2)s1	-12	0	10	95	15	.
Nc1ccccc1C(=O)Nc1nccs1	-16	91*	14	91	9	11
